# Active and inactive are the calls of the source. The calls are words filed in the database; no cut-off is given here.
# Legend:
# [1] = Toxicity in ip dosed C57BL/6J mouse administered for every other days for 6 weeks; format: organism-based; settings: in vivo
# In short: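 Male C57BL/6J mice (7–8 weeks) were fed an HFC diet (60% fat, 1% cholesterol) from week 1 and given 20 mg/kg i.p. every other day for 6 weeks from week 9, in saline with 10% ethanol and 10% castor oil, against a vehicle group. At the end, after a 6 h fast under ketamine/xylazine, plasma was taken for auto-analyzer ALT, AST, TBIL, ALB, BUN and creatinine, and tissues were weighed.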
# 3T3-L1 [2] = test: Lipid lowering activity in mouse 3T3-L1 cells assessed as adipogenic cocktail-induced triglyceride levels at 1 uM up to 9 days by GPO-POD assay relative to control; format: functional, cell-based; settings: time day <=9
# In short: (§1)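 3T3-L1 cells were differentiated (cocktail on days 0–3, insulin thereafter) with 1 µM compound present during defined windows (days 0–3, 3–6, 6–9, or 0–3/0–6/0–9). TG was measured at day 9 by GPO-POD after Triton X-100 lysis and sonication. TG was normalized to BCA protein and expressed as % of differentiated control.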
# [3] = Half life in Sprague-Dawley rat at 2 mg/kg, iv up to 24 hrs by LC-MS/MS analysis; format: ADME, organism-based; settings: in vivo
# In short: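 Male SD rats (180–220 g, n = 3) received compound in ethanol/saline (5:95), either intravenously at 2 mg/kg or intragastrically at 5 mg/kg. Plasma was sampled at 0, 0.5, 1, 2, 4, 8, 12 and 24 h. Concentrations were measured by LC-MS/MS, and PK parameters were calculated from the concentration–time data.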
# 3T3-L1 [4] = test: Activation of AMPK pathway in mouse 3T3-L1 cells assessed as increase in PCG1alpha mRNA expression at 0.3 to 1 uM after 24 hrs by RT-qPCR analysis; format: cell-based; settings: filed as activator, dose 0.3-1 µM
# 3T3-L1 [5] = test: Activation of AMPK pathway in adipogenic cocktail-induced mouse 3T3-L1 cells with SiRNA-induced AMPKalpha knock down assessed as decrease in PPARgamma protein expression at 1 uM after 24 hrs by Western blot analysis; format: cell-based
# In short: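 3T3-L1 cells at 80% density transfected with 50 nM AMPKα siRNA or negative control for 24 h. Once confluent, differentiated with adipogenic cocktail with or without compound. Protein by Western blot normalized to actin. TG measured by GPO-POD kit, normalized to BCA protein, expressed as % of control.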
# Mus musculus [6] = test: Antiobesity activity in high fat diet-induced obese C57BL/6J mouse model assessed as decrease in liver weight at 20 mg/kg, ip administered for every other days for 6 weeks; format: functional, organism-based
# 3T3-L1 [7] = test: Activation of AMPK pathway in adipogenic cocktail-induced mouse 3T3-L1 cells assessed as decrease in ATP level at 0.3 to 1 uM after 24 hrs; format: cell-based; settings: filed as activator, dose 0.3-1 µM
# In short: (§2)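 Confluent 3T3-L1 pre-adipocytes exposed to adipogenic cocktail (0.5 mM IBMX, 100 ng/mL dexamethasone, 2 µg/mL insulin) with compound at 0.3 or 1 µM for 24 h. ATP quantified with a commercial luminescent kit and normalized to protein.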
# 3T3-L1 [8] = test: Lipid lowering activity in mouse 3T3-L1 cells assessed as adipogenic cocktail-induced triglyceride levels at 1 uM after 6 to 9 days by GPO-POD assay relative to control; format: functional; settings: time 6-9 day; in short: as §1
# C2C12 [9] = test: Activation of AMPK pathway in mouse C2C12 cells assessed as increase in glucose uptake at 1 uM after 6 hrs in presence of LY-294002 by 2-NBDG/Hoechst 33342 staining based Confocal microscopic method; format: cell-based; settings: filed as activator
# In short: (§3)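 C2C12 myoblasts kept in DMEM with 10% FBS and 1% penicillin/streptomycin at 37 °C under 5% CO2.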
# Mus musculus [10] = test: Anti-hyperglycemic activity in high fat diet-induced obese C57BL/6J mouse model assessed as decrease in blood glucose level at 20 mg/kg, ip after 6 hrs; format: functional, organism-based
# In short: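 C57BL/6J mice fed HFC diet (60% fat, 1% cholesterol). Single i.p. injection of saline or compound at 20 mg/kg. Blood glucose measured with a glucose monitor at 0, 0.5, 1, 2, 4, 8, 12 and 24 h.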
# 3T3-L1 [11] = test: Inhibition of mouse 3T3-L1 cells adipocyte differentiation assessed as reduction in adipogenic cocktail-induced PPARgamma protein expression at 0.3 to 1 uM after 24 hrs by Western blot analysis; format: functional, cell-based; settings: dose 0.3-1 µM
# In short: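 3T3-L1 preadipocytes were exposed to adipogenic cocktail with compound (0.3 or 1 µM) and harvested on day 1. Lysates were resolved by SDS-PAGE, immunoblotted (primary antibody overnight at 4 °C, HRP secondary) and quantified by densitometry normalized to actin.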
# [12] = AUC(0 to t) in Sprague-Dawley rat at 2 mg/kg, iv up to 24 hrs by LC-MS/MS analysis; format: ADME, organism-based; design: route intravenous, dose 2 mg/kg, time <=24; settings: in vivo
# In short: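 Male Sprague-Dawley rats (180-220 g, n = 3) received a single intravenous dose of 2 mg/kg in ethanol/saline (5:95). Blood was sampled at 0, 30 min, 1, 2, 4, 8, 12 and 24 h after dosing and centrifuged to plasma. Plasma drug levels were measured by LC-MS/MS, and pharmacokinetic parameters were calculated from the concentration-time data.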
# Mus musculus [13] = test: Antiobesity activity in high fat diet-induced obese C57BL/6J mouse model assessed as ratio of LDL cholesterol level to HDL cholesterol level at 20 mg/kg, ip administered for every other days for 6 weeks by auto-analyzer method (reference value: 0.4 +/- 0.13); format: functional
# [14] = Half life in Sprague-Dawley rat at 2 mg/kg, iv up to 24 hrs by LC-MS/MS analysis; settings: in vivo
# 3T3-L1 [15] = test: Activation of AMPK pathway in adipogenic cocktail-induced mouse 3T3-L1 cells assessed as decrease in ATP level at 1 uM after 24 hrs; format: cell-based; settings: filed as activator; in short: as §2
# [16] = Clearance in Sprague-Dawley rat at 2 mg/kg, iv up to 24 hrs by LC-MS/MS analysis; settings: in vivo
# C2C12 [17] = test: Activation of AMPK pathway in mouse C2C12 cells assessed as increase in glucose uptake at 1 uM after 6 hrs in presence of insulin by 2-NBDG/Hoechst 33342 staining based Confocal microscopic method; format: cell-based; settings: filed as activator; in short: as §3
# 3T3-L1 [18] = test: Lipid lowering activity in mouse 3T3-L1 cells assessed as adipogenic cocktail-induced triglyceride levels at 1 uM incubated for 6 days by GPO-POD assay relative to control; format: functional; settings: time 6 day
# In short: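 Confluent 3T3-L1 cells were treated from day 0 in cocktail (IBMX, dexamethasone, insulin) for 3 days, then re-dosed in insulin medium for 3 more days. For dose–response, concentrations were 0–10 µM (0.01, 0.1, 0.3, 1, 3, 10). On day 6, cells were lysed in 0.2% Triton X-100 and TG was measured by GPO-POD and normalized to BCA protein as % of control. EC50 was fitted from the dose–response. N = 4.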
# 3T3-L1 [19] = test: Activation of AMPK pathway in adipogenic cocktail-induced mouse 3T3-L1 cells assessed as increase in AMP to ATP ratio at 1 uM after 24 hrs; format: cell-based; settings: filed as activator
compound,measurement,setting,value
COc1ccc2[nH]c(-c3nc(NCCCCN4CCCC4)c4ccccc4n3)c(C=O)c2c1,LD50 at 1008 h,[1],500 mg/kg
same,Activity,3T3-L1 [2],Active
same,half-life,[3],4.4 h
same,Activity,3T3-L1 [4],Active
same,Activity,3T3-L1 [5],inactive
same,Activity,Mus musculus [6],Active
same,Activity,3T3-L1 [7],Active
same,Activity,3T3-L1 [8],35.3%
same,Activity,C2C12 [9],Active
same,Activity,Mus musculus [10],Active
same,inhibition,3T3-L1 [11],Active
same,AUC(0-t) at 24 h,[12],308 ng·h/mL
same,Ratio,Mus musculus [13],0.25
CN(C)CCCNc1nc(-c2[nH]c3ccccc3c2C=O)nc2ccccc12,half-life,[14],3.14 h
same,Activity,3T3-L1 [15],Active
same,clearance,[16],125 mL/min/kg
same,Activity,C2C12 [17],Active
same,Activity,3T3-L1 [18],20.8%
same,Activity,3T3-L1 [19],Active

# Source: ChEMBL document CHEMBL4732044, “Discovery of a promising agent IQZ23 for the treatment of obesity and related metabolic disorders” (Eur J Med Chem, 2020)
